Bioassay records (PubChem)
CHOP inh: CHOP inhibition in unfolded protein response | 220,000 compounds, 3.8% hits | AID 2732 | CHO-K1 CHOP-promoter luciferase, tunicamycin-induced, 15-18 h | inhibition, % at 10 µM;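 active = compounds that reduced the stress-induced luciferase reporter signal by more than about 70% of percent inhibition, limit read from the data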
PfM18AAP inh: PfM18AAP enzyme inhibition; 290,000 compounds, 1.2% hits; inhibition, % at 7.35 µM; recombinant PfM18AAP, H-Glu-NHMec fluorogenic cleavage; AID 1822;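 active = inhibition above the campaign mean inhibition over all tested compounds plus 3 SD, cut at about 28% in these data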
NS3 helicase inh: blocks Hepatitis C virus NS3 helicase unwinding; NS3 helicase DNA unwinding, Cy5 molecular beacon fluorescence; inhibition, % at 10.9 µM; 290,000 compounds, 0.56% hits; AID 1800;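 active = inhibition above the mean of all tested compounds plus 3 SD, set per campaign, cut at about 35% in these data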
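Assay system: hepatitis C virus NS3 helicase domain fragment enzyme. Also added: annealed dual-labelled DNA beacon duplex, ATP-started. Timing: 1 h reaction at 25 °C, ATP-initiated. Technique: Cy5 fluorescence at 0 and 60 min, beacon hairpin quenching. Evaluation: % inhibition of unwinding. Replication: one well per compound.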
XBP1 UPR activ: adaptive UPR (XBP1) activation. 330,000 compounds, 0.33% hits. CHO-XBP1 luciferase reporter, IRE1-XBP1 UPR activation, luminescence; percent of tunicamycin response, DMSO as zero. activation, % at 20 µM;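 active = versus positive control, 20 µM dose yields 30% or more activation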
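Material – CHO cell line with stable XBP1 luciferase reporter · Buffer or medium – F12 plus 10% FBS · Compound – single point, 20 µM final compound, 1% DMSO · Schedule – 16-18 h cell attachment at 37 °C, then 6 h compound exposure · Signal – Steady-Glo luminescence read · Benchmarks – high control tunicamycin 10 µg/mL final, low control DMSO vehicle only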
p97 inhibitor: inhibitors of human p97 ATPase. P55072. recombinant p97 ATPase, Kinase-Glo ATP luminescence, 3 h. inhibition, % at 8 µM. 220,000 compounds, 0.42% hits. AID 1481; in the data active = inhibition above about 15%
Target sequence (P55072 whole entry, looked up): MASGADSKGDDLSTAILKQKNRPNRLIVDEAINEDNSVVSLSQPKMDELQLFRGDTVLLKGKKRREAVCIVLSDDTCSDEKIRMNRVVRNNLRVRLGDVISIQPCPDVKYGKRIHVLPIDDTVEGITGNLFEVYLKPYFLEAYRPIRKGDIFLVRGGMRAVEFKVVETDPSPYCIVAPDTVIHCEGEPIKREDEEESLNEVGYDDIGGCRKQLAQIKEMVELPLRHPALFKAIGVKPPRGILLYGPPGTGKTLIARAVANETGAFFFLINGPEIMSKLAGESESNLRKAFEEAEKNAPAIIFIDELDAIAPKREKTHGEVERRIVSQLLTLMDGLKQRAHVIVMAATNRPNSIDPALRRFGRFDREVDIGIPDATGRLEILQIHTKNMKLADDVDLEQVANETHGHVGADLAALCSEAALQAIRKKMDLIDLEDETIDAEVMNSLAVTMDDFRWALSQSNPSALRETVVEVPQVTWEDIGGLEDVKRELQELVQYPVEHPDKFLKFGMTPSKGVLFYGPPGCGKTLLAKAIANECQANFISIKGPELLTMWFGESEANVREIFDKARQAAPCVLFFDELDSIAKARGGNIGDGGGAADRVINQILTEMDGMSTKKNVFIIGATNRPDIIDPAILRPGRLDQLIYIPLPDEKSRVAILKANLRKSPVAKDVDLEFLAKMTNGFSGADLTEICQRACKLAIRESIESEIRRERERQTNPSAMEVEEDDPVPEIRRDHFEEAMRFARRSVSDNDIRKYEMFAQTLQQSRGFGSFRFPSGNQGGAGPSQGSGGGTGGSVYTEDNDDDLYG
UPR CHOP act: apoptotic UPR (CHOP) activation | CHO-CHOP luciferase reporter, luminescence; percent of tunicamycin response over DMSO baseline | activation, % at 10 µM | 330,000 compounds, 0.34% hits;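 active = at 10 µM dose, activation of 40% or more, normalized to positive control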
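Dosing – one dose, 10 µM in 0.5% DMSO · System – CHO-CHOP cells, stable luciferase reporter of PERK-eIF2a-CHOP signalling · Input – 500 cells/well · Control set – tunicamycin 10 µg/mL final as positive, DMSO-only wells as negative · Timing – 6 h compound treatment, 37 °C · Measure – % activation vs tunicamycin · Technique – luminescence read with Steady-Glo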
UPR CHOP confirm: apoptotic UPR (CHOP) activation, confirmed; CHO-CHOP cells, CHOP-luciferase reporter luminescence; percent of tunicamycin response, DMSO as zero; activation, % at 10 µM; shares compounds with UPR CHOP act; 1,000 compounds, 64% hits; in the data active = activation above about 33%
UPR XBP1 confirm: confirmation of adaptive unfolded protein response (XBP1) activators. AID 485299. shares compounds with XBP1 UPR activ. CHO-XBP1 IRE1-XBP1 luciferase reporter, luminescence. 1,000 compounds, 63% hits. activation, % at 20 µM;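 active = reporter signal at least 30% of the positive control's activation in two or more of four replicate wells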
A number is an active result. A selection: hits, their analogues and other compounds. The true share with any hit is near 4.5%.

CCc1ccc2nc(N(CCCN(C)C)C(=O)c3ccc(S(=O)(=O)N4CCc5ccccc5C4)cc3)sc2c1 was read as PfM18AAP inh inactive, NS3 helicase inh inactive, XBP1 UPR activ 59, UPR CHOP act 41, UPR CHOP confirm inactive and UPR XBP1 confirm 59.
Screening c1ccc(OCCSc2nc3ccccc3o2)cc1 returned CHOP inh inactive, PfM18AAP inh inactive, NS3 helicase inh inactive, XBP1 UPR activ inactive, p97 inhibitor inactive and UPR CHOP act inactive.
Screening CCOC(=O)C1=C(CP(=O)(c2ccccc2)c2ccccc2)NC(=O)NC1c1ccc(OC)cc1 (centres undefined) returned CHOP inh inactive, PfM18AAP inh inactive, NS3 helicase inh inactive, XBP1 UPR activ inactive, p97 inhibitor inactive and UPR CHOP act inactive.
`COc1ccc(C2=CC(=O)C[C@H](c3ccc(OC)c(OC)c3)C2)cn1` gave XBP1 UPR activ inactive and UPR CHOP act inactive.
Screening COc1cc(SC#N)ccc1N=Cc1c(C)[nH]n(-c2ccc(C)c(C)c2)c1=O returned CHOP inh 107, PfM18AAP inh inactive, NS3 helicase inh inactive, XBP1 UPR activ 54, p97 inhibitor inactive, UPR CHOP act 68, UPR CHOP confirm 39 and UPR XBP1 confirm 73.
Cc1cc(C)nc(N/N=C/c2cc(Br)ccc2O)n1 was read as CHOP inh inactive, PfM18AAP inh inactive, NS3 helicase inh inactive, XBP1 UPR activ inactive, p97 inhibitor inactive and UPR CHOP act inactive.
COc1ccc(Cn2c(SCc3ccc(C)cc3)nc3cc(OC)c(OC)cc3c2=N)cc1Cl was read as CHOP inh 72, PfM18AAP inh inactive, NS3 helicase inh inactive, XBP1 UPR activ 32, p97 inhibitor inactive, UPR CHOP act 88, UPR CHOP confirm 39 and UPR XBP1 confirm inactive.
Screening CC1(C)Cc2c(c(N3CCOCC3)nc3snc(N)c23)CO1 returned CHOP inh inactive, PfM18AAP inh inactive, NS3 helicase inh inactive, XBP1 UPR activ inactive, p97 inhibitor inactive and UPR CHOP act inactive.
CCOc1ccccc1-n1c(SCC(=O)Nc2ccc(CC)cc2)nc2n[nH]c(C)c2c1=N was read as CHOP inh 96, PfM18AAP inh inactive, NS3 helicase inh inactive, XBP1 UPR activ 246, p97 inhibitor inactive, UPR CHOP act 181, UPR CHOP confirm 107 and UPR XBP1 confirm 233.
Screening CCOC(=O)N1CCN(C(=O)C2CCC(=O)N(Cc3ccc(Cl)cc3)C2)CC1 (centres undefined) returned PfM18AAP inh inactive, NS3 helicase inh inactive, XBP1 UPR activ inactive and UPR CHOP act inactive.
Screening O=C(NCc1ccc(/C=N\NC(=O)C(=O)Nc2ccccc2Br)o1)C(=O)Nc1ccccc1 returned PfM18AAP inh inactive, NS3 helicase inh inactive, XBP1 UPR activ inactive and UPR CHOP act inactive.
O=CC1=C(c2ccccc2)Oc2ccccc2O1 was read as PfM18AAP inh inactive, NS3 helicase inh inactive, XBP1 UPR activ 37, UPR CHOP act 67, UPR CHOP confirm 72 and UPR XBP1 confirm 33.
Cc1ccc2c(c1)C(c1ccc([N+](=O)[O-])cc1)=NNC(c1ccc(Br)cc1)=N2 was read as CHOP inh 94, PfM18AAP inh inactive, NS3 helicase inh inactive, XBP1 UPR activ 84, p97 inhibitor inactive, UPR CHOP act 75, UPR CHOP confirm inactive and UPR XBP1 confirm 74.
Screening CCc1cc2c(N=Nc3c(O)[nH]c4ccccc34)ncnc2s1 returned CHOP inh inactive, PfM18AAP inh inactive, NS3 helicase inh inactive, XBP1 UPR activ 35, p97 inhibitor inactive, UPR CHOP act inactive and UPR XBP1 confirm inactive.
COc1ccc(-c2cc(=O)oc3c(C)c(OC(=O)c4cccs4)ccc23)cc1 was read as CHOP inh 80, PfM18AAP inh inactive, NS3 helicase inh inactive, XBP1 UPR activ 80, p97 inhibitor inactive, UPR CHOP act 66, UPR CHOP confirm 89 and UPR XBP1 confirm 114.
For Cn1c(CS(=O)Cc2c(Cl)cccc2Cl)nnc1SCc1ccc(Cl)cc1 (centres undefined) the results were CHOP inh inactive, PfM18AAP inh inactive, NS3 helicase inh inactive, XBP1 UPR activ inactive, p97 inhibitor inactive and UPR CHOP act inactive.
For Cc1sc(NC(=O)c2ccco2)c(C(c2ccc(F)cc2)N2CCN(C)CC2)c1C (centres undefined) the results were CHOP inh inactive, PfM18AAP inh inactive, NS3 helicase inh inactive, XBP1 UPR activ inactive, p97 inhibitor inactive and UPR CHOP act inactive.
